Rows were chosen to be rich in hits. Some 3.4% of all compounds tested hit in one or more screens of this group.
TAAR1 agonist = human TAAR1 agonism; Q96RJ0; CHO RD-HGA16 TAAR1, Fluo-8 calcium fluorescence; vehicle wells 0%, saturating PEA agonist 100%; activation, % at 3 µM; hit rate 0.99% among 360,000; AID 624467;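 active = activation above the mean activation of all test compounds in the run plus 3 SD, cut at about 38% in these data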
Target sequence (Q96RJ0 whole entry, looked up): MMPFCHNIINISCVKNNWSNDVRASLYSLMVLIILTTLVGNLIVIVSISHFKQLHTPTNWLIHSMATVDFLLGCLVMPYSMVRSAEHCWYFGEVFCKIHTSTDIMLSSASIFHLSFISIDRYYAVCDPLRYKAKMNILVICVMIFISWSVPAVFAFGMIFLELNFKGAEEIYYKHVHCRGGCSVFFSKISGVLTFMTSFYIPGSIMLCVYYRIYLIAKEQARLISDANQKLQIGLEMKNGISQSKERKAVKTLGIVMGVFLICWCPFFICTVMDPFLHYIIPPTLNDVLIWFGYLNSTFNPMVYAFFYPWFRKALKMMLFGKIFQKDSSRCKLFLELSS
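Test system: RD-HGA16 (CHO) cells co-expressing Gα16 and hTAAR1 | Doses: Single dose, 3 µM | Schedule: 17-24 h seeding, 75 min 37 °C dye, 30 min RT | Evaluation: % activation from peak over basal fluorescence ratio, DMSO-to-PEA scaled | Technique: Kinetic Fluo-8 calcium fluorescence | Benchmarks: Low control DMSO, high control PEA (EC100)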
M1 ag = human M1 muscarinic receptor agonism. CHO-K1 hM1, Fluo-8 calcium fluorescence, agonist mode; 0% DMSO, 100% acetylcholine EC100. activation, % at 3 µM. P11229. hit rate 0.33% among 360,000. AID 588814;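 active = activation above the run's mean compound activation plus 3 SD, cut at about 16% in these data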;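 also: peak over basal fluorescence ratio within a 140 s kinetic read after compound addition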
CHRM1 antagonist = antagonists of human M1 muscarinic receptor. AID 588852. CHO-K1 hM1, Fluo-8 calcium fluorescence, ACh EC80 antagonist. inhibition, % at 3 µM. hit rate 1.3% among 360,000. P11229;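 active = percent inhibition above its own plate's cutoff, namely the mean of that plate's compound wells plus 3 SD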;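 also: peak over basal fluorescence ratio during 140 s after agonist addition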
TAAR1 antag = human TAAR1 antagonism. AID 624466. Q96RJ0. inhibition, % at 3 µM. CHO RD-HGA16 TAAR1, Fluo-8 calcium fluorescence, antagonist. hit rate 1.5% among 360,000;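 active = inhibition above a per-plate cutoff, the mean inhibition of test compounds on that plate plus 3 SD, cut at about 49% in these data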
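Assay system: CHO-derived RD-HGA16 cells stably expressing human TAAR1 plus Gα16. Timing: 140 s kinetic read after compound, 140 s after agonist. Technique: kinetic Fluo-8 calcium fluorescence measurement. Measure: % inhibition of agonist calcium response.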
M1 PAM = positive allosteric modulators of human M1 muscarinic receptor. CHO-K1 hM1, Fluo-8 calcium fluorescence, ACh EC20; 0% = ACh EC20, 100% = maximal ACh. activation, % at 3 µM. hit rate 0.088% among 360,000; in the data active = activation above about 19%, passing the limit was not always enough
Hits are given with their value.

`COc1ccc(Cn2cc(C(=O)O)c(=O)c3ccccc32)cc1` gave TAAR1 agonist inactive and TAAR1 antag inactive.
`CC(C)[C@H](NC(=O)c1ccccc1)C(=O)OCC(=O)c1c(N)n(C)c(=O)n(C)c1=O` gave TAAR1 agonist inactive, M1 ag inactive, CHRM1 antagonist 29, TAAR1 antag inactive and M1 PAM inactive.
For COc1ccc(NC(=O)C(C)Oc2ccc(/C(C)=N\O)cc2)cc1 (stereo unspecified) the results were TAAR1 agonist 55, M1 ag 17, CHRM1 antagonist inactive, TAAR1 antag inactive and M1 PAM inactive.
`OC(CNCCC(c1ccccc1)c1ccccc1)COc1ccccc1` (stereo unspecified) gave TAAR1 agonist inactive, M1 ag inactive, CHRM1 antagonist 31, TAAR1 antag inactive and M1 PAM inactive.
`CC(C)C[C@H](NC(=O)c1nc[nH]c1C(=O)NCCCCCNC(=O)OC(C)(C)C)C(=O)OCc1ccccc1` gave TAAR1 agonist inactive, M1 ag inactive, CHRM1 antagonist inactive, TAAR1 antag inactive and M1 PAM inactive.
`O=C(COC(=O)CCC(=O)c1ccc(F)cc1)Nc1cccc(S(=O)(=O)N2CCOCC2)c1` gave TAAR1 agonist inactive, M1 ag inactive, CHRM1 antagonist inactive, TAAR1 antag inactive and M1 PAM inactive.
Screening Cc1ccc(C)n1-n1cnc2sc3c(c2c1=O)CCCCC3 returned TAAR1 agonist inactive, M1 ag inactive, CHRM1 antagonist inactive, TAAR1 antag inactive and M1 PAM inactive.
For Cc1cc2nc(C3CCCCC3)c(Cc3ccccc3)n2c(C)c1Br the results were TAAR1 agonist inactive, M1 ag inactive, CHRM1 antagonist inactive, TAAR1 antag inactive and M1 PAM inactive.
Cc1ccc(Sc2ccc(S(=O)(=O)Nc3ccc(C(=O)O)cc3)cc2)cc1C was read as TAAR1 agonist inactive, M1 ag inactive, CHRM1 antagonist inactive, TAAR1 antag 56.5 and M1 PAM inactive.
`CC(C)C(N)c1csc(Nc2nncc3ccccc23)n1` (stereo unspecified) gave TAAR1 agonist inactive, M1 ag inactive, CHRM1 antagonist inactive, TAAR1 antag inactive and M1 PAM inactive.
O=C(Nc1ccc(Cl)cc1)Nc1cccnc1 was read as TAAR1 agonist 48, M1 ag inactive, CHRM1 antagonist inactive, TAAR1 antag inactive and M1 PAM inactive.
Screening O=C(Nc1ccc2nc(-c3cccs3)c(-c3cccs3)nc2c1)N1CCOCC1 returned TAAR1 agonist inactive, M1 ag inactive, CHRM1 antagonist 78.4, TAAR1 antag inactive and M1 PAM inactive.
For O=C(NCCN1CCN(C(=O)c2ccc(F)cc2)CC1)c1ccc(F)cc1 the results were TAAR1 agonist inactive, M1 ag inactive, CHRM1 antagonist inactive, TAAR1 antag inactive and M1 PAM inactive.
`Cc1ccc(C(O)(CNCc2ccccc2)c2ccccc2)cc1` (stereo unspecified) gave TAAR1 agonist inactive, M1 ag inactive, CHRM1 antagonist inactive, TAAR1 antag inactive and M1 PAM inactive.
NNC(=O)CNC(c1ccccc1)c1cc(Br)ccc1NC(=O)c1ccccc1Br (stereo unspecified) was read as TAAR1 agonist inactive, M1 ag inactive, CHRM1 antagonist inactive, TAAR1 antag 52.9 and M1 PAM inactive.
`O=C(Nc1cccc(NC(=O)c2ccccc2Cl)c1)c1ccco1` gave TAAR1 agonist inactive, M1 ag inactive, CHRM1 antagonist inactive, TAAR1 antag inactive and M1 PAM inactive.
`O=C(CN1CCCC1)Nc1ccccc1Sc1ccccc1` gave TAAR1 agonist inactive, M1 ag inactive, CHRM1 antagonist inactive, TAAR1 antag inactive and M1 PAM inactive.
`O=C1CSC(=S)N1/N=C/c1cc(Br)c(O)c(Br)c1` gave M1 ag 251, CHRM1 antagonist 90 and M1 PAM inactive.
`CC(/C=N/N1CCN(Cc2ccccc2)CC1)=C\c1ccccc1` gave TAAR1 agonist inactive, M1 ag inactive, CHRM1 antagonist inactive, TAAR1 antag inactive and M1 PAM inactive.
For CC1CCN(C(=O)C2CCC(CNS(=O)(=O)c3ccc4c(c3)C(C)(C)C(=O)N4C)CC2)CC1 (stereo unspecified) the results were TAAR1 agonist inactive, M1 ag inactive, CHRM1 antagonist inactive, TAAR1 antag inactive and M1 PAM inactive.
CCNC(=O)N1CCN(c2ccc(N3CCN(Cc4ccccc4)[C@@H](C)C3)c(C)c2)[C@@H](C)C1 was read as TAAR1 agonist inactive and TAAR1 antag inactive.
For CC(OC(=O)c1ccc(O)cc1)C(=O)Nc1cc(C(F)(F)F)ccc1Cl (stereo unspecified) the results were TAAR1 agonist inactive, M1 ag inactive, CHRM1 antagonist inactive, TAAR1 antag inactive and M1 PAM inactive.
`CCOC(=O)C1CCCN(CC(=O)c2ccc(F)cc2)C1` (stereo unspecified) gave TAAR1 agonist 57.5, M1 ag 65.2, CHRM1 antagonist 57.0, TAAR1 antag 54.0 and M1 PAM inactive.
COC(=O)c1c(-c2ccc(C)cc2)csc1NC(=O)Cc1ccc(OC)c(OC)c1 was read as TAAR1 agonist inactive, M1 ag inactive, CHRM1 antagonist inactive, TAAR1 antag 54.8 and M1 PAM inactive.
`CCCCN1C(=N)N([C@@H](CCC)CN2CCC[C@H]2CN2C(N)=NC[C@@H]2Cc2ccccc2)C[C@H]1Cc1ccccc1` gave TAAR1 agonist inactive, M1 ag inactive, CHRM1 antagonist 36.4, TAAR1 antag inactive and M1 PAM inactive.
`COC(=O)c1cc2c(c3c4cc(F)ccc4n(S(=O)(=O)c4ccccc4)c13)C(=O)N(Cc1ccc(C(F)(F)F)cc1)C2` gave TAAR1 agonist inactive and TAAR1 antag inactive.
For COc1ccc(-c2ccc(SCC(=O)Nc3nccs3)nn2)cc1OC the results were TAAR1 agonist inactive, M1 ag inactive, CHRM1 antagonist 34.9, TAAR1 antag inactive and M1 PAM inactive.
For COc1ccc(C(=O)Nc2ccc(-c3ccc(C)o3)cc2)cc1S(=O)(=O)N1CCOCC1 the results were TAAR1 agonist inactive, M1 ag inactive, CHRM1 antagonist inactive, TAAR1 antag 68 and M1 PAM inactive.
`O=c1[nH]c(Cc2ccc(Cl)cc2)nc2ccccc12` gave TAAR1 agonist inactive, M1 ag inactive, CHRM1 antagonist inactive, TAAR1 antag inactive and M1 PAM inactive.
`CC(=O)c1ccc(-c2cccc([C@H]3[C@@H]4C=CC[C@@H](C)[C@@H]4C(=O)N3Cc3ccccc3)c2)cc1` gave TAAR1 agonist inactive, M1 ag inactive, CHRM1 antagonist inactive, TAAR1 antag inactive and M1 PAM inactive.
`O=C(/C=C/c1cccs1)N1CCC2(CC1)Oc1ccc(Cl)cc1C(=O)C21CC(c2cccnc2)=NO1` (stereo unspecified) gave TAAR1 agonist inactive, M1 ag inactive, CHRM1 antagonist inactive, TAAR1 antag 52.6 and M1 PAM inactive.
For Cc1cc(NC(=O)CS(=O)(=O)c2cn(Cc3ccc(F)cc3)c3ccccc23)no1 the results were TAAR1 agonist inactive, M1 ag 32.1, CHRM1 antagonist inactive, TAAR1 antag inactive and M1 PAM inactive.
